Reference: ChEMBL document CHEMBL1127779, “Stereospecific synthesis of peptidyl alpha-keto amides as inhibitors of calpain” (J Med Chem, 1994)
pKi: −log10 of the molar value. Converted amounts (≈) assume the structure as drawn. Non-standard residues stand in square brackets, D forms with d. Residues, ends and D or L forms follow the SMILES beside them. ξ: configuration not given here. *: point of attachment. Cbz = O=C(OCc1ccccc1)*; ξNva = CCCC(N)C(=O)O

Assays:
[1] = Tested for solubility of the compound; assay type: ADME; details: read-out: S
Method in brief: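 The DMA stock was diluted in 0.9% saline to 3% DMA (inhibitor ≤0.9 mg/mL) and brought to pH 2.75 with 0.1 N HCl. It was sonicated 5 min, held 15 min at room temperature and centrifuged 5 min at 16500g. Supernatant concentration came from C4 reverse-phase HPLC (60 °C, 210 nm) peak area, calibrated against standards in acetonitrile.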

[2] = biological target: T1, Calpain-2 catalytic subunit (Bos taurus, UniProt Q27971); test: Tested for inhibitory activity on bovine calpain 2 from heart
T1 sequence (Q27971 whole entry): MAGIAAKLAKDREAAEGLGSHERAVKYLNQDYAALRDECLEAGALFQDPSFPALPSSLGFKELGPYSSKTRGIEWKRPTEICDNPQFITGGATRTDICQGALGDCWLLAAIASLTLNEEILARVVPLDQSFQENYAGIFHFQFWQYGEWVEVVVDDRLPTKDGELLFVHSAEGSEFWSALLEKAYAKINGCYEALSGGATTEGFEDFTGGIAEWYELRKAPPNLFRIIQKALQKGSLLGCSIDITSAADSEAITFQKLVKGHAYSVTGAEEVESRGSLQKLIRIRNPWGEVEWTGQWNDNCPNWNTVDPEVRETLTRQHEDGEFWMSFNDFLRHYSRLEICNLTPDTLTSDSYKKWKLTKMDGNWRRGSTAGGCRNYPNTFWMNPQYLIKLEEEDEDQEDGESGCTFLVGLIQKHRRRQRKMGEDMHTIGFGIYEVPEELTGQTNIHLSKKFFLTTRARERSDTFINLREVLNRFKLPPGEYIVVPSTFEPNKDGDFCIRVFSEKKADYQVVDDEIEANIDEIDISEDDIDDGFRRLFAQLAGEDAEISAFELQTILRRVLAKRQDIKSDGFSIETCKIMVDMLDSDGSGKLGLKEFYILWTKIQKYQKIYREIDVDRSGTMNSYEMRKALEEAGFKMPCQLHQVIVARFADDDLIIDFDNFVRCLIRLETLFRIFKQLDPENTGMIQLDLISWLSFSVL

Row | SMILES | solubility [1] [µg/mL] | pKi [2]
1 | CCS(=O)(=O)CCNC(=O)C(=O)[C@@H](Cc1ccccc1)NC(=O)[C@H](CC(C)C)NC(=O)OCc1ccccc1 | 730 (≈ 1300 µM) | –
2 | CCCC(NC(=O)[C@H](CC(C)C)NC(=O)OCc1ccccc1)C(=O)NCC (stereo partly drawn) (Cbz-Leu-[ξNva]-NHEt) | – | 7.30
